Assay results as given in ChEMBL document CHEMBL4346684, “Synthesis and structure-bactericidal activity relationships of non-ketolides: 9-Oxime clarithromycin 11,12-cyclic carbonate featured with three-to eight-atom-length spacers at 3-OH” (Eur J Med Chem, 2019).
≈ marks a conversion by molar mass, not a printed value.

How the values were obtained:
Format in all cases: functional
Staphylococcus aureus [1] = assay: Ratio of MBC to MIC for inducibly erythromycin-resistant and methicillin resistant Staphylococcus aureus PU32 expressing i-ermA
Streptococcus pneumoniae [2] = assay: Bactericidal activity against erythromycin-susceptible Streptococcus pneumoniae ATCC 49619 assessed as reduction in colony formation incubated in CAMHB medium for 20 to 24 hrs followed by 24 hrs subculturing in the medium without test compound
Streptococcus pyogenes [3] = assay: Ratio of MBC to MIC for inducibly erythromycin resistant Streptococcus pyogenes 01-968 expressing i-ermA
Staphylococcus aureus [4] = assay: Bactericidal activity against inducibly erythromycin-resistant and methicillin resistant Staphylococcus aureus PU32 expressing i-ermA assessed as reduction in colony formation incubated in CAMHB medium for 20 hrs followed by 24 hrs subculturing in the medium without test compound
Haemophilus influenzae [5] = assay: Antimicrobial activity against azithromycin-susceptible Haemophilus influenzae ATCC 49247 incubated in HTM broth medium for 20 to 24 hrs by two-fold microbroth dilution method
Streptococcus pneumoniae [6] = assay: Ratio of MBC to MIC for erythromycin-susceptible Streptococcus pneumoniae ATCC 49619
Streptococcus pneumoniae [7] = assay: Antimicrobial activity against erythromycin-susceptible Streptococcus pneumoniae ATCC 49619 incubated in CAMHB medium for 20 to 24 hrs by two-fold microbroth dilution method
Streptococcus pneumoniae [8] = assay: Ratio of MBC to MIC for mef-encoded erythromycin resistant Streptococcus pneumoniae PU09
Staphylococcus aureus [9] = assay: Antimicrobial activity against inducibly erythromycin-resistant and methicillin resistant Staphylococcus aureus PU32 expressing i-ermA incubated in CAMHB medium for 20 hrs by two-fold microbroth dilution method; conditions: PU32, 20 h
Procedure, shortened: (§1)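 Purified fresh Staphylococcus isolate at about 5×10^5 CFU/ml final in CAMHB, 35 °C for 20 h. Each run included ATCC strains and reference antibiotics as QC, plus an antibiotic-free growth control.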

Staphylococcus aureus [10] = assay: Antimicrobial activity against constitutively erythromycin resistant and methicillin resistant Staphylococcus aureus PU20 expressing c-ermC incubated in CAMHB medium for 20 hrs by two-fold microbroth dilution method; conditions: PU20, 20 h; procedure, shortened: as §1
Streptococcus pneumoniae [11] = assay: Bactericidal activity against mef-encoded erythromycin resistant Streptococcus pneumoniae PU09 assessed as reduction in colony formation incubated in CAMHB medium for 20 to 24 hrs followed by 24 hrs subculturing in the medium without test compound
Streptococcus pneumoniae [12] = assay: Antimicrobial activity against mef-encoded erythromycin resistant Streptococcus pneumoniae PU09 incubated in CAMHB medium for 20 to 24 hrs by two-fold microbroth dilution method
Streptococcus pyogenes [13] = assay: Bactericidal activity against inducibly erythromycin resistant Streptococcus pyogenes 01-968 expressing i-ermA assessed as reduction in colony formation incubated in CAMHB medium for 20 to 24 hrs followed by 24 hrs subculturing in the medium without test compound
Streptococcus pyogenes [14] = assay: Antimicrobial activity against inducibly erythromycin resistant Streptococcus pyogenes 01-968 expressing i-ermA incubated in CAMHB medium for 20 to 24 hrs by two-fold microbroth dilution method
Staphylococcus aureus [15] = assay: Bactericidal activity against constitutively erythromycin resistant and methicillin-resistant Staphylococcus aureus PU20 expressing c-ermC assessed as reduction in colony formation incubated in CAMHB medium for 20 hrs followed by 24 hrs subculturing in the medium without test compound
Haemophilus influenzae [16] = assay: Ratio of MBC to MIC for azithromycin-susceptible Haemophilus influenzae ATCC 49247
Haemophilus influenzae [17] = assay: Bactericidal activity against azithromycin-susceptible Haemophilus influenzae ATCC 49247 assessed as reduction in colony formation incubated in HTM broth medium for 20 to 24 hrs followed by 24 hrs subculturing in the medium without test compound
Moraxella catarrhalis [18] = assay: Ratio of MBC to MIC for erythromycin-susceptible Moraxella catarrhalis 13L332
Moraxella catarrhalis [19] = assay: Antimicrobial activity against erythromycin-susceptible Moraxella catarrhalis 13L332 incubated in CAMHB medium for 20 hrs by two-fold microbroth dilution method; conditions: 13L332, 20 h
Procedure, shortened: (§2)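 Clinical isolates and ATCC strains, purified by plate activation and used fresh; inoculum about 5×10^5 CFU/ml final. Grown in CAMHB at 35 °C for 20 h.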

Moraxella catarrhalis [20] = assay: Bactericidal activity against erythromycin-susceptible Moraxella catarrhalis 13L332 assessed as reduction in colony formation incubated in CAMHB medium for 20 hrs followed by 24 hrs subculturing in the medium without test compound
Staphylococcus aureus [21] = assay: Antimicrobial activity against inducibly erythromycin resistant Staphylococcus aureus PU64 expressing i-ermA incubated in CAMHB medium for 20 hrs by two-fold microbroth dilution method; conditions: PU64, 20 h
Procedure, shortened: (§3)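 Purified fresh Staphylococcus isolate at about 5×10^5 CFU/ml final in CAMHB, 35 °C for 20 h. […] Each run included ATCC strains and reference antibiotics as QC, plus an antibiotic-free growth control.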

Streptococcus pyogenes [22] = assay: Antimicrobial activity against erythromycin-susceptible Streptococcus pyogenes A3 incubated in CAMHB medium for 20 to 24 hrs by two-fold microbroth dilution method
Streptococcus pneumoniae [23] = assay: Antimicrobial activity against constitutively erythromycin resistant Streptococcus pneumoniae PU27 expressing c-erm incubated in CAMHB medium for 20 to 24 hrs by two-fold microbroth dilution method
Procedure, shortened: (§4)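 Purified fresh Streptococcus isolate at about 5×10^5 CFU/ml final in CAMHB with 5% horse serum, 35 °C for 20–24 h. […] Each run included ATCC strains and reference antibiotics as QC, plus an antibiotic-free growth control.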

Staphylococcus aureus [24] = assay: Antimicrobial activity against erythromycin-susceptible Staphylococcus aureus ATCC 29213 incubated in CAMHB medium for 20 hrs by two-fold microbroth dilution method; conditions: ATCC 29213, 20 h; procedure, shortened: as §2
Staphylococcus aureus [25] = assay: Antimicrobial activity against inducibly erythromycin-resistant Staphylococcus aureus PU32 expressing i-ermA incubated in CAMHB medium for 20 hrs by two-fold microbroth dilution method; conditions: PU32, 20 h; procedure, shortened: as §3
Streptococcus pyogenes [26] = assay: Antimicrobial activity against constitutively erythromycin resistant Streptococcus pyogenes A2 expressing c-erm incubated in CAMHB medium for 20 to 24 hrs by two-fold microbroth dilution method; procedure, shortened: as §4
Staphylococcus aureus [27] = assay: Antimicrobial activity against constitutively erythromycin resistant Staphylococcus aureus PU20 expressing c-ermC incubated in CAMHB medium for 20 hrs by two-fold microbroth dilution method; conditions: PU20, 20 h; procedure, shortened: as §3
[28] = test system: Staphylococcus epidermidis; assay: Antimicrobial activity against Staphylococcus epidermidis E1 incubated in CAMHB medium for 20 hrs by two-fold microbroth dilution method; conditions: E1, 20 h; procedure, shortened: as §2

Compound	Ratio (Staphylococcus aureus [1])	MBC (Streptococcus pneumoniae [2]) [µg/mL]	Ratio (Streptococcus pyogenes [3])	MBC (Staphylococcus aureus [4]) [µg/mL]	MIC (Haemophilus influenzae [5]) [µg/mL]	Ratio (Streptococcus pneumoniae [6])	MIC (Streptococcus pneumoniae [7]) [µg/mL]	Ratio (Streptococcus pneumoniae [8])	MIC (Staphylococcus aureus [9]) [µg/mL]	MIC (Staphylococcus aureus [10]) [µg/mL]	MBC (Streptococcus pneumoniae [11]) [µg/mL]	MIC (Streptococcus pneumoniae [12]) [µg/mL]	MBC (Streptococcus pyogenes [13]) [µg/mL]	MIC (Streptococcus pyogenes [14]) [µg/mL]	MBC (Staphylococcus aureus [15]) [µg/mL]	Ratio (Haemophilus influenzae [16])	MBC (Haemophilus influenzae [17]) [µg/mL]	also measured
CC[C@H]1OC(=O)[C@H](C)[C@@H](OC(=O)NCC#Cc2cccnc2)[C@H](C)[C@@H](O[C@@H]2O[C@H](C)C[C@H](N(C)C)[C@H]2O)[C@](C)(OC)C[C@@H](C)/C(=N\OC)[C@H](C)[C@H]2OC(=O)O[C@@]21C	>8	0.062 (≈ 0.0772 µM)	4	> 128	> 256	2	0.03 (≈ 0.0374 µM)	4	16 (≈ 19.9 µM)	> 256	2 (≈ 2.49 µM)	0.5 (≈ 0.623 µM)	4 (≈ 4.98 µM)	1 (≈ 1.25 µM)	–	–	–	–
CC[C@H]1OC(=O)[C@H](C)[C@@H](OC(=O)CCNCCCc2cccnc2)[C@H](C)[C@@H](O[C@@H]2O[C@H](C)C[C@H](N(C)C)[C@H]2O)[C@](C)(OC)C[C@@H](C)/C(=N\OC)[C@H](C)[C@H]2OC(=O)O[C@@]21C	>8	8 (≈ 9.58 µM)	>8	> 256	256 (≈ 307 µM)	8	1 (≈ 1.2 µM)	2	32 (≈ 38.3 µM)	256 (≈ 307 µM)	4 (≈ 4.79 µM)	2 (≈ 2.4 µM)	> 4	0.5 (≈ 0.599 µM)	> 256	1	256 (≈ 307 µM)	–
CC[C@H]1OC(=O)[C@H](C)[C@@H](OC(=O)NCCCCc2cccnc2)[C@H](C)[C@@H](O[C@@H]2O[C@H](C)C[C@H](N(C)C)[C@H]2O)[C@](C)(OC)C[C@@H](C)/C(=N\OC)[C@H](C)[C@H]2OC(=O)O[C@@]21C	>8	2 (≈ 2.44 µM)	1	> 256	256 (≈ 312 µM)	4	0.5 (≈ 0.609 µM)	1	32 (≈ 39 µM)	> 256	8 (≈ 9.74 µM)	8 (≈ 9.74 µM)	128 (≈ 156 µM)	128 (≈ 156 µM)	–	1	256 (≈ 312 µM)	–
C=CCNCCC(=O)O[C@H]1[C@H](C)[C@@H](O[C@@H]2O[C@H](C)C[C@H](N(C)C)[C@H]2O)[C@](C)(OC)C[C@@H](C)/C(=N\OC)[C@H](C)[C@H]2OC(=O)O[C@]2(C)[C@@H](CC)OC(=O)[C@@H]1C	>8	2 (≈ 2.65 µM)	>8	> 256	256 (≈ 339 µM)	2	1 (≈ 1.32 µM)	–	32 (≈ 42.3 µM)	> 256	8 (≈ 10.6 µM)	4 (≈ 5.29 µM)	> 8	1 (≈ 1.32 µM)	–	1	256 (≈ 339 µM)	–
CC[C@H]1OC(=O)[C@H](C)[C@@H](OCC#Cc2ccc(NC(=O)c3ccccn3)nc2)[C@H](C)[C@@H](O[C@@H]2O[C@H](C)C[C@H](N(C)C)[C@H]2O)[C@](C)(OC)C[C@@H](C)/C(=N\OC)[C@H](C)[C@H]2OC(=O)O[C@@]21C	–	16 (≈ 18.2 µM)	1	> 256	–	4	4 (≈ 4.55 µM)	–	> 256	128 (≈ 145 µM)	16 (≈ 18.2 µM)	4 (≈ 4.55 µM)	16 (≈ 18.2 µM)	16 (≈ 18.2 µM)	> 256	–	–	Ratio (Moraxella catarrhalis [18]): 1; MIC (Moraxella catarrhalis [19]): 8 µg/mL (≈ 9.09 µM); MBC (Moraxella catarrhalis [20]): 8 µg/mL (≈ 9.09 µM)
C#CCNCCC(=O)O[C@H]1[C@H](C)[C@@H](O[C@@H]2O[C@H](C)C[C@H](N(C)C)[C@H]2O)[C@](C)(OC)C[C@@H](C)/C(=N\OC)[C@H](C)[C@H]2OC(=O)O[C@]2(C)[C@@H](CC)OC(=O)[C@@H]1C	>8	1 (≈ 1.33 µM)	>8	> 128	128 (≈ 170 µM)	8	0.13 (≈ 0.172 µM)	2	16 (≈ 21.2 µM)	256 (≈ 340 µM)	4 (≈ 5.31 µM)	2 (≈ 2.65 µM)	> 4	0.5 (≈ 0.663 µM)	> 256	1	128 (≈ 170 µM)	–
CC[C@H]1OC(=O)[C@H](C)[C@@H](OCC#Cc2cncc(NC(=O)c3ccccn3)c2)[C@H](C)[C@@H](O[C@@H]2O[C@H](C)C[C@H](N(C)C)[C@H]2O)[C@](C)(OC)C[C@@H](C)/C(=N\OC)[C@H](C)[C@H]2OC(=O)O[C@@]21C	–	16 (≈ 18.2 µM)	2	> 256	–	4	4 (≈ 4.55 µM)	–	> 256	256 (≈ 291 µM)	16 (≈ 18.2 µM)	4 (≈ 4.55 µM)	32 (≈ 36.4 µM)	16 (≈ 18.2 µM)	> 256	–	–	Ratio (Moraxella catarrhalis [18]): 2; MIC (Moraxella catarrhalis [19]): 8 µg/mL (≈ 9.09 µM); MBC (Moraxella catarrhalis [20]): 16 µg/mL (≈ 18.2 µM)
CC[C@H]1OC(=O)[C@H](C)[C@@H](OC(=O)CCNCC#Cc2cccnc2)[C@H](C)[C@@H](O[C@@H]2O[C@H](C)C[C@H](N(C)C)[C@H]2O)[C@](C)(OC)C[C@@H](C)/C(=N\OC)[C@H](C)[C@H]2OC(=O)O[C@@]21C	>4	4 (≈ 4.81 µM)	>8	> 256	256 (≈ 308 µM)	4	1 (≈ 1.2 µM)	2	64 (≈ 77 µM)	256 (≈ 308 µM)	16 (≈ 19.3 µM)	8 (≈ 9.63 µM)	> 64	8 (≈ 9.63 µM)	> 256	1	256 (≈ 308 µM)	–
CC[C@H]1OC(=O)[C@H](C)[C@@H](OC(=O)NCCCc2ccc3c(c2)c(=O)c(C(=O)O)cn3C2CC2)[C@H](C)[C@@H](O[C@@H]2O[C@H](C)C[C@H](N(C)C)[C@H]2O)[C@](C)(OC)C[C@@H](C)/C(=N\OC)[C@H](C)[C@H]2OC(=O)O[C@@]21C	>8	2 (≈ 2.09 µM)	2	> 256	256 (≈ 267 µM)	2	1 (≈ 1.04 µM)	4	32 (≈ 33.4 µM)	256 (≈ 267 µM)	8 (≈ 8.36 µM)	2 (≈ 2.09 µM)	8 (≈ 8.36 µM)	4 (≈ 4.18 µM)	> 256	1	256 (≈ 267 µM)	–
C=CCO/N=C1\[C@H](C)C[C@@](C)(OC)[C@H](O[C@@H]2O[C@H](C)C[C@H](N(C)C)[C@H]2O)[C@@H](C)[C@H](OCC#Cc2cccnc2N)[C@@H](C)C(=O)O[C@H](CC)[C@@]2(C)OC(=O)O[C@@H]2[C@H]1C	–	–	–	–	–	–	4 (≈ 4.99 µM)	–	–	–	–	8 (≈ 9.99 µM)	–	–	–	–	–	MIC (Staphylococcus aureus [21]): 64 µg/mL (≈ 79.9 µM); MIC (Streptococcus pyogenes [22]): 4 µg/mL (≈ 4.99 µM); MIC (Streptococcus pneumoniae [23]): 32 µg/mL (≈ 40 µM); MIC (Staphylococcus aureus [24]): 64 µg/mL (≈ 79.9 µM); MIC (Staphylococcus aureus [25]): 256 µg/mL (≈ 320 µM); MIC (Streptococcus pyogenes [26]): 64 µg/mL (≈ 79.9 µM); MIC (Staphylococcus aureus [27]): 256 µg/mL (≈ 320 µM); MIC [28]: 256 µg/mL (≈ 320 µM)
